PubChem BioAssay AID493157 (Broad Institute, 2011)
Activity calls are given as the source filed them.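 How the source made its calls: active means growth-lowering compounds whose AC50 is at most ten times the top tested dose; inconclusive means flat curve with moderate signal loss, or a poor fit; inactive means the rest.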

What was measured:
[1] = C. albicans growth inhibition without fluconazole, dose response, counter-screen for antifungal drug resistance project, CaCi-2 strain, Alamar Blue, dry powder, set 8 (AID 493157); details: C. albicans CaCi-2 growth without fluconazole, Alamar Blue, 48 h
Outline: (§1)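 Test system: fluconazole-resistant Candida albicans clinical isolate CaCi-2, no fluconazole present; Quantity: inoculum OD600 0.00015; Medium: RPMI-based synthetic defined medium with MOPS, glucose and uridine; Timing: 48 h static compound exposure, 37 °C, 2 h Alamar Blue; Signal: Alamar Blue fluorescence, 544/590 nm; Evaluation: yeast growth via fluorescence; Benchmarks: geldanamycin positive control.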

[2] = system: C. albicans CaCi-2 (fluconazole-resistant clinical isolate) growth without fluconazole, Alamar Blue, 48 h; assay: as above
Outline: as §1

For `CCCCn1nc(-c2ccccc2)c2ccccc21`, the max activity ([1]; at 26 µM) was 28% (inactive).
For `O=C(Cn1c2ccc(F)cc2c2nc3n(c(=O)c21)CCS3)N1CCCC1`, the max activity ([1]; at 0.1 µM) was -25.8% (inactive).
In the case of `COC(=O)Cn1nc(-c2ccccc2)c2ccc(C(F)(F)F)cc21`, the max activity ([1]; at 0.1 µM) is reported as -34% (inactive).
With `O=C(Cn1nc(-c2ccccc2)c2ccccc21)OC1CCC1` the AC50 [2] was > 26 µM (inactive).
With `COC(=O)Cn1nc(-c2ccc(C#N)cc2)c2ccccc21` the max activity ([1]; at 26 µM) was -38.6% (inactive).
For `O=C(Cn1c2ccccc2c2nc3n(c(=O)c21)CCS3)N1CCCC1`, the max activity ([1]; at 12 µM) was 17.2% (inactive).
In the case of `O=C(Cn1c2ccccc2c2ccncc21)N1CCCCC1`, the max activity ([1]; at 6 µM) is reported as -15.9% (inactive).
With `COC(=O)Cn1ncc2ccccc21` the max activity ([1]; at 26 µM) was -25.4% (inactive).
For `CCN(CC)C(=O)Cn1c2ccccc2c2nc3n(c(=O)c21)CCS3`, the max activity ([1]; at 0.38 µM) was -31.2% (inactive).
For `O=C(Cn1c2ccc(F)cc2c2nc3n(c(=O)c21)CCS3)N1CCCCCC1`, the max activity ([1]; at 26 µM) was 13.5% (inactive).
With `O=C(Cn1c2ccccc2c2nc3n(c(=O)c21)CCS3)N1CCOCC1` the max activity ([1]; at 0.8 µM) was -18.5% (inactive).
For `O=C(O)Cn1nc(-c2ccccc2)c2ccccc21`, the max activity ([1]; at 6 µM) was 18.6% (inactive).
In the case of `COC(=O)Cn1nc(-c2ccccc2C)c2ccccc21`, the max activity ([1]; at 26 µM) is reported as 1.36% (inactive).
With `COC(=O)Cn1nc(-c2ccccc2)c2ccccc21` the max activity ([1]; at 12 µM) was 35.4% (inactive).
In the case of `CC1CCN(C(=O)Cn2c3ccccc3c3nc4n(c(=O)c32)CCS4)CC1`, the max activity ([1]; at 12 µM) is reported as -29.8% (inactive).
For `FC(F)(F)c1ccc(-c2n[nH]c3ccccc23)cc1`, the max activity ([1]; at 0.195 µM) was -25.6% (inactive).
For `O=C1OCCC1n1nc(-c2ccccc2)c2ccccc21` (centres undefined), the max activity ([1]; at 0.195 µM) was -31.5% (inactive).
With `O=C(Cn1c2ccccc2c2nc3n(c(=O)c21)CCS3)N1CCCCC1` the max activity ([1]; at 0.1 µM) was -24.6% (inactive).
In the case of `COc1ccc(-c2n[nH]c3ccccc23)cc1`, the max activity ([1]; at 6 µM) is reported as -32.5% (inactive).
For `COC(=O)Cn1nc(I)c2ccccc21`, the max activity ([1]; at 1.6 µM) was -30.3% (inactive).
With `COC(=O)CCCn1nc(-c2ccccc2)c2ccccc21` the max activity ([1]; at 1.6 µM) was -17.6% (inactive).
For `COC(=O)Cn1c(-c2ccccc2)nc2ccccc21`, the max activity ([1]; at 6 µM) was 19.2% (inactive).
With `COC(=O)Cn1nc(-c2cccc(F)c2)c2ccccc21` the max activity ([1]; at 0.8 µM) was -22.1% (inactive).
For `COC(=O)C(C)(C)n1nc(-c2ccccc2)c2ccccc21`, the max activity ([1]; at 0.1 µM) was -31.3% (inactive).
In the case of `O=C(Cn1c2ccc(F)cc2c2nc3n(c(=O)c21)CCS3)N1CCCCC1`, the max activity ([1]; at 26 µM) is reported as 27.4% (inactive).
With `COC(=O)Cn1nc(-c2ccc(F)cc2)c2ccccc21` the max activity ([1]; at 3 µM) was -27% (inactive).
For `CCN(CC)C(=O)Cn1c2ccc(F)cc2c2nc3n(c(=O)c21)CCS3`, the max activity ([1]; at 0.38 µM) was -28.9% (inactive).
For `COC(=O)Cn1nc(-c2ccccc2)c2cccc(C(F)(F)F)c21`, the max activity ([1]; at 0.1 µM) was -21.2% (inactive).
With `CCC(=O)Cn1nc(-c2ccccc2)c2ccccc21` the max activity ([1]; at 0.8 µM) was -10.2% (inactive).
